Reference: ChEMBL document CHEMBL4680230, “Discovery of aryl-piperidine derivatives as potential antipsychotic agents using molecular hybridization strategy” (Eur J Med Chem, 2020)

Experiments:
[1] = biological target: 5-hydroxytryptamine receptor 2A (Homo sapiens, UniProt P28223); experiment: Antagonist activity at human 5HT2A receptor expressed in CHO-K1 cells measured after 15 mins by FLIPR assay; type: cell-based
D(2) dopamine receptor = D(2) dopamine receptor (Homo sapiens, UniProt P14416); experiment: Antagonist activity at human D2 receptor expressed in HEK293 cells incubated for 60 mins by Eu-cAMP tracer based LANCE ultra cAMP assay; type: cell-based
Sequence of D(2) dopamine receptor (P14416 whole entry): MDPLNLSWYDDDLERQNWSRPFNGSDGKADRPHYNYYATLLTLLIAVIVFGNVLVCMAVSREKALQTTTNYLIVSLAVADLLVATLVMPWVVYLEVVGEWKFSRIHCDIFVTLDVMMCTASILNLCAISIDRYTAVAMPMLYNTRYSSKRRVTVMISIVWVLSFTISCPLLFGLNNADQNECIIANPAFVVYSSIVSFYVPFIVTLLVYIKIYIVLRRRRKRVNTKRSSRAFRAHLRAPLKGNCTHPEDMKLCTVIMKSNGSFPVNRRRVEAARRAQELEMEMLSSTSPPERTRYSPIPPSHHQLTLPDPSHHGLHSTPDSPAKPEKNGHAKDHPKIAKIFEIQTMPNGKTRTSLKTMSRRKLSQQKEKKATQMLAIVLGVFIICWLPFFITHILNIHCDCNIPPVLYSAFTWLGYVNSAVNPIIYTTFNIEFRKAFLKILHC

[2] = biological target: T1, 5-hydroxytryptamine receptor 1A (Homo sapiens, UniProt P08908); experiment: Agonist activity at human 5H1A receptor expressed in HEK293 cells incubated for 60 mins by Eu-cAMP tracer based LANCE ultra cAMP assay; type: functional, cell-based
T1 sequence (P08908 whole entry): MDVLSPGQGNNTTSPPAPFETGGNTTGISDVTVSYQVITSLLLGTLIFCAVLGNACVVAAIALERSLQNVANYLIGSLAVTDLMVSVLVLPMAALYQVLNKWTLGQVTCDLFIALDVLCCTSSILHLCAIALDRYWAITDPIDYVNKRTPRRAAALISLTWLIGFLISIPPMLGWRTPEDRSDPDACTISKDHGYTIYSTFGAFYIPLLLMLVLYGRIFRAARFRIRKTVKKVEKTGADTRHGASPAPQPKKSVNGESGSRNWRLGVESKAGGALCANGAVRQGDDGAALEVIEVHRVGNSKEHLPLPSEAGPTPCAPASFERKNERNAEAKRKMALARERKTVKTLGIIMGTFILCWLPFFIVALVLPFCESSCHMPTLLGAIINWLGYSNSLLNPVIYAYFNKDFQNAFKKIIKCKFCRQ
Summary of the method: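 Cell-based TR-FRET cAMP assay on human 5-HT1A receptor-expressing cells. Cells were collected in stimulation buffer, added to the compound, centrifuged briefly and incubated 60 min at room temperature. Eu-cAMP tracer and ULight-anti-cAMP were then added, followed by another 60 min at room temperature before reading. The reference agonist was 8-OH-DPAT. […] came from sigmoidal nonlinear regression.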

[3] = Half life in mouse liver microsomes measured after 60 mins in presence of NADPH by LC-MS/MS analysis; type: ADME, Microsome
Summary of the method: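 Mouse liver microsomes (20 mg/ml stock) were incubated with compound in 0.1 M PBS, pH 7.4, at 37 °C. Compound came from a 1 mM methanol stock, diluted in methanol/water. Reaction was started with NADPH (10 mM stock). Aliquots at 0, 5, 10, 20, 40 and 60 min were quenched in cold methanol and centrifuged at 4 °C. Supernatants were analysed by LC-MS/MS.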

[4] = AUC (0 to 24 hrs) in ICR mouse at 5 mg/kg, iv; type: ADME, organism-based; design: time < 24 hr, route intravenous, dose 5 mg/kg; conditions: in vivo
Summary of the method: (§1)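 Pharmacokinetics in ICR mice, n = 6 per group, after a single 5 mg/kg intravenous dose or a 25 mg/kg oral dose. Plasma exposure gave AUC over 0–24 h, t1/2, Cmax and Tmax. Oral bioavailability was derived from comparison of the two routes.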

[5] = Oral bioavailability in ICR mouse at 25 mg/kg; type: ADME, organism-based; conditions: in vivo; summary of the method: as §1
[6] = Brain to plasma partition coefficient, Kp of compound in ICR mouse at 1 mg/kg, iv measured after 4 hrs; type: ADME, organism-based
Summary of the method: (§2)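 Brain penetration in ICR mice, n = 3 per group, given 1 mg/kg intravenously. Plasma, cerebrospinal fluid and brain levels were measured at 1 h and 4 h post-dose. Kp is the brain-to-plasma concentration ratio.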

[7] = Half life in ICR mouse at 25 mg/kg, po; type: ADME, organism-based; conditions: in vivo; summary of the method: as §1
[8] = Half life in ICR mouse at 5 mg/kg, iv; type: ADME, organism-based; conditions: in vivo; summary of the method: as §1
[9] = Tmax in ICR mouse at 25 mg/kg, po; type: ADME, organism-based; conditions: in vivo; summary of the method: as §1
[10] = Drug concentration in ICR mouse brain at 1 mg/kg, iv measured after 1 hr; type: ADME, organism-based; summary of the method: as §2
[11] = Brain to plasma partition coefficient, Kp of compound in ICR mouse at 1 mg/kg, iv measured after 1 hr; type: ADME, organism-based; summary of the method: as §2
[12] = Drug concentration in ICR mouse cerebrospinal fluid at 1 mg/kg, iv measured after 1 hr; type: ADME, organism-based; conditions: read-out: Drug uptake; summary of the method: as §2
[13] = Plasma concentration in ICR mouse at 1 mg/kg, iv measured after 1 hr; type: ADME, organism-based; summary of the method: as §2
[14] = AUC (0 to 24 hrs) in ICR mouse at 25 mg/kg, po; type: ADME, organism-based; design: time < 24 hr, route oral, dose 25 mg/kg; conditions: in vivo; summary of the method: as §1
[15] = Drug concentration in ICR mouse brain at 1 mg/kg, iv measured after 4 hrs; type: ADME, organism-based; summary of the method: as §2
[16] = Cmax in ICR mouse at 25 mg/kg, po; type: ADME, organism-based; design: route oral, dose 25 mg/kg; conditions: in vivo; summary of the method: as §1
[17] = Plasma concentration in ICR mouse at 1 mg/kg, iv measured after 4 hrs; type: ADME, organism-based; summary of the method: as §2
[18] = biological target: T1, 5-hydroxytryptamine receptor 1A; experiment: Displacement of [3H]5-HT from recombinant 5HT1A receptor (unknown origin) expressed in CHO cell membrane measured after 50 mins by microbeta scintillation counting method; type: cell membranes
[19] = biological target: T1, 5-hydroxytryptamine receptor 1A; experiment: Agonist activity at recombinant 5HT1A receptor (unknown origin) expressed in CHO cell membrane assessed as [35S]GTPgammaS binding by liquid scintillation counting method; type: functional, cell membranes

Sequence of 5-hydroxytryptamine receptor 2A (P28223 whole entry): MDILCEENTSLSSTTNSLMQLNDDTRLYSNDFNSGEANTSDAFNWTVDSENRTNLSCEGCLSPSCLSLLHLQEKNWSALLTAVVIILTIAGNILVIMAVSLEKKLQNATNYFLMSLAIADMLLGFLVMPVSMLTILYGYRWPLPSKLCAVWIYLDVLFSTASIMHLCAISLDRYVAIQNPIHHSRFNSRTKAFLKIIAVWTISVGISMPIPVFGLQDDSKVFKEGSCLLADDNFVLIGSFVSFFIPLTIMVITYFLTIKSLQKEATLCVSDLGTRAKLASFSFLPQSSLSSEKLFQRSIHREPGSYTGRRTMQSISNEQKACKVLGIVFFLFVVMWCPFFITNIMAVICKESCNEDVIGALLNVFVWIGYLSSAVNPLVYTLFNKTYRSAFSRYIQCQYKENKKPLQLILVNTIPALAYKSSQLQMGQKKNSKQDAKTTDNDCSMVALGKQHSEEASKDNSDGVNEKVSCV

Row | Compound | IC50 ([1]; read-out: IC50) | IC50 (D(2) dopamine receptor; read-out: IC50) | EC50 ([2]; read-out: EC50) | EC50 ([2]; hek293) | other results
1 | CCCN(CCCN1CCN(c2cccc(Cl)c2Cl)CC1)C(=O)c1ccccc1 | 3250 nM | 485 nM | 452 nM | – | –
2 | O=S(=O)(c1ccc(C(F)(F)F)cc1)N(CCCN1CCC(c2noc3cc(F)ccc23)CC1)C1COC1 | 92.7 nM | 2.3 nM | – | Not Active | –
3 | N#Cc1ccc(S(=O)(=O)N(CCCN2CCC(c3noc4cc(F)ccc34)CC2)C2COC2)cc1 | 11.3 nM | 3.6 nM | – | Not Active | –
4 | O=C(c1ccccc1)N(CCCN1CCC(c2noc3cc(F)ccc23)CC1)C1COC1 | 18.8 nM | 156 nM | – | Not Active | half-life [3]: 173 min
5 | O=C(c1ccccc1)N(CCCN1CCC(c2noc3cc(F)ccc23)CC1)CC1CC1 | 40.8 nM | – | – | Not Active | half-life [3]: 6.9 min
6 | CC(C)N(CCCN1CCN(c2cccc(Cl)c2Cl)CC1)C(=O)c1ccccc1 | 2010 nM | 528 nM | 46.1 nM | – | –
7 | COc1ccccc1N1CCN(CCCN(CC2CC2)C(=O)c2ccccc2)CC1 | – | – | – | Not Active | IC50 ([1]; cho-k1): Not Active
8 | CCCN(CCCN1CCN(c2ccccn2)CC1)C(=O)c1ccccc1 | 7550 nM | 6930 nM | 54.5 nM | – | –
9 | O=S(=O)(c1ccc(Cl)cc1)N(CCCN1CCC(c2noc3cc(F)ccc23)CC1)C1COC1 | 34.6 nM | 2 nM | – | Not Active | –
10 | CCCN(CCCN1CCC(c2noc3cc(F)ccc23)CC1)C(=O)c1ccccc1 | 73.1 nM | 18.5 nM | – | Not Active | half-life [3]: 6.2 min
11 | O=S(=O)(c1ccccc1)N(CCCN1CCC(c2noc3cc(F)ccc23)CC1)C1COC1 | 9.3 nM | 1.9 nM | – | Not Active | –
12 | O=C(c1ccccc1)N(CCCN1CCN(c2cccc(Cl)c2Cl)CC1)CC1CC1 | 768 nM | – | 175 nM | – | –
13 | O=C(c1ccccc1)N(CCCN1CCN(c2ccccn2)CC1)C1COC1 | – | – | 374 nM | – | IC50 ([1]; cho-k1): Not Active; IC50 (D(2) dopamine receptor; hek293): Not Active
14 | COc1ccccc1N1CCN(CCCN(C(=O)c2ccccc2)C2COC2)CC1 | – | 3760 nM | – | Not Active | IC50 ([1]; cho-k1): Not Active
15 | O=C(c1ccccc1)N(CCCN1CCN(c2ccccn2)CC1)CC1CC1 | 7720 nM | – | 24.9 nM | – | IC50 (D(2) dopamine receptor; hek293): Not Active
16 | O=S(=O)(c1ccc(F)cc1)N(CCCN1CCC(c2noc3cc(F)ccc23)CC1)C1COC1 | 15.1 nM | 3 nM | – | Not Active | AUC(0-t) at 24 h [4]: 829 ng·h/mL; bioavailability [5]: 6.3%; Kp at 4 h [6]: 4.03; half-life [7]: 120 min; half-life [8]: 32.4 min; Tmax [9]: 15 min; concentration at 1 h [10]: 129 ng/g; Kp at 1 h [11]: 1.72; concentration at 1 h [12]: 2 ng/mL; concentration at 1 h [13]: 75.4 ng/mL; AUC(0-t) at 24 h [14]: 259 ng·h/mL; concentration at 4 h [15]: 10.7 ng/g; Cmax [16]: 142 ng/mL; concentration at 4 h [17]: 2.7 ng/mL
17 | COc1ccccc1N1CCN(CCCN(C(=O)c2ccccc2)C(C)C)CC1 | – | – | – | Not Active | IC50 ([1]; cho-k1): Not Active
18 | O=C(CN1CCN(CCCc2c[nH]c3ccc(F)cc23)CC1)N(c1ccccc1)C1CCCCC1 | – | – | 7 nM | – | Ki [18]: 51.9 nM; Ki [1]: 207 nM; EC50 [19]: 7 nM; Ki (D(2) dopamine receptor): 2160 nM
19 | CC(C)N(CCCN1CCC(c2noc3cc(F)ccc23)CC1)C(=O)c1ccccc1 | 11.6 nM | 59.3 nM | – | Not Active | half-life [3]: 31.5 min
20 | CC(C)N(CCCN1CCN(c2ccccn2)CC1)C(=O)c1ccccc1 | – | – | 22.8 nM | – | IC50 ([1]; cho-k1): Not Active; IC50 (D(2) dopamine receptor; hek293): Not Active
21 | O=C(c1ccccc1)N(CCCN1CCN(c2cccc(Cl)c2Cl)CC1)C1COC1 | 2180 nM | 1880 nM | 583 nM | – | –
